Sampled rows, rich in hits. Any-hit rate of the full collection: about 2.3%.
TRPC6 inhibitor = blocks the mouse TRPC6 cation channel; 310,000 tested, 1.1% active; Q61143; HEK293-TRPC6, membrane potential dye, ACh-evoked depolarization; stronger effect = lower value; B-score at 10 µM;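 active = B-score under library mean minus 3 SD, initial fluorescence not abnormally high, positive integrated signal ratio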;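 also: B-score derived from integrated fluorescence ratio over the kinetic read; more negative B-score means stronger inhibition of depolarization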
Target sequence (Q61143 whole entry, looked up): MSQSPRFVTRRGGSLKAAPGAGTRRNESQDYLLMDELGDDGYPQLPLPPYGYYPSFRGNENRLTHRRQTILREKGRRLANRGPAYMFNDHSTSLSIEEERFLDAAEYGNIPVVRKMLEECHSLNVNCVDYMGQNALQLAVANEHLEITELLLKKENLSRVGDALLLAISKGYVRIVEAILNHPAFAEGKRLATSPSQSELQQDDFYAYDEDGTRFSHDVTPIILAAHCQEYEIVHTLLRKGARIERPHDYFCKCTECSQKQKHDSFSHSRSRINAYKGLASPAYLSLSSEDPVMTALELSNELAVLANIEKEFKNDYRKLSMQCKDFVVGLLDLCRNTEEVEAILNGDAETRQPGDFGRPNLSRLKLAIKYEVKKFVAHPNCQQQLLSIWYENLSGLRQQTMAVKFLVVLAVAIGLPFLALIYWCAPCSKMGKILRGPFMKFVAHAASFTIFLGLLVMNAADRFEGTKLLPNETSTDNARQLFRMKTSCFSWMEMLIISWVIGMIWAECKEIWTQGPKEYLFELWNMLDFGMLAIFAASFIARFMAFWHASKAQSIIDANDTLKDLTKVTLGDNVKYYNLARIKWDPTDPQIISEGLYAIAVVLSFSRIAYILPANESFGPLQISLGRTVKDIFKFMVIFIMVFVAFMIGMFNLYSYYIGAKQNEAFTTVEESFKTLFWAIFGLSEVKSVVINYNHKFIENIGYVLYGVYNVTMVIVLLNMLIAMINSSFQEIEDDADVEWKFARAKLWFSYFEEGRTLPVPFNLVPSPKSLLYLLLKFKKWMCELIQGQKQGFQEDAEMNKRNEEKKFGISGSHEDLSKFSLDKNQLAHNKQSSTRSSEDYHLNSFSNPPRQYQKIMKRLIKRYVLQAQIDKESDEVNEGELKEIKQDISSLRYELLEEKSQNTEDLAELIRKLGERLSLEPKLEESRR
TRPC6 act = activates the mouse TRPC6 cation channel. 310,000 tested, 0.13% active. HEK293-TRPC6 membrane potential dye fluorescence; stronger effect = higher value. Q61143. B-score at 10 µM;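 active = B-score of the integrated fluorescence ratio above library mean plus 3 SD, and starting fluorescence ratio within library mean plus 5 SD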;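 also: higher score means more depolarization so channel activation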
TRPC4 PAM = TRPC4 (mouse) allosteric potentiation; B-score at 10 µM; AID 2227; HEK293 TRPC4beta/mu-opioid, DAMGO EC20, Fluo-4 Ca2+ flux; stronger effect = higher value; 310,000 tested, 0.42% active;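 active = B-score of calcium response area above 5 SD of library B-scores, with initial fluorescence ratio within 5 SD of library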;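 also: B-score of integrated fluorescence ratio over time as area under calcium response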
TRPC4 block = blocks the mouse TRPC4 cation channel. B-score at 10 µM. 300,000 tested, 0.39% active. HEK293 TRPC4beta/mu-opioid, DAMGO-evoked Fluo4 calcium flux; stronger effect = lower value. Q9QUQ5;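 active = B-score over 3 SD under the library average, no early fluorescence shift, positive overall ratio signal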
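Assay system: HEK293 cells with stable TRPC4beta plus mu-opioid receptor expression; Probe or stimulus: DAMGO in two steps, submaximal then maximal; Dosing: single-point compound dosing; Measured by: Fluo4 calcium-dye fluorescence, kinetic read; Read-out basis: B score from integrated Fluo4 fluorescence ratio.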
TRPC4 agonist = opens the mouse TRPC4 cation channel. HEK293 TRPC4beta/mu-opioid, Fluo4 calcium fluorescence; stronger effect = higher value. 310,000 tested, 0.49% active. B-score at 10 µM. Q9QUQ5;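 active = B-score above 5 SD of library B-scores, and initial fluorescence ratio not above library mean plus 5 SD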;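 also: positive B-score marks a calcium rise read as TRPC4 activation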
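Incubation: 45 min room-temperature Fluo4 loading, 110 s read / System: HEK293 cells stably co-expressing mouse TRPC4beta and mu-opioid receptor / Signal: Fluo4 fluorescence, kinetic / Control set: buffer (low) and maximal DAMGO (high) / Measure: integrated baseline-normalised fluorescence ratio, converted to per-well B score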
TRPC4 spec 2 = second check of whether TRPC6 inhibitors also affect mouse TRPC4 | shares compounds with TRPC6 inhibitor | HEK293 TRPC4/MOR, membrane potential dye fluorescence; channel activated by saturating DAMGO dose | inhibition, % at 10 µM | 920 tested, 42% active | AID 2776;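 active = compounds whose fluorescence signal differed from control wells by over 3 SD, either direction, in both duplicate plates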
TRPC4 spec = mouse TRPC4 off-target activity of TRPC6 inhibitors. 920 tested, 61% active. shares compounds with TRPC6 inhibitor. AID 2777. activity change, negative = inhibition, % at 10 µM. HEK293 TRPC4/mu-opioid, membrane potential fluorescence;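 active = rise or fall in signal beyond 3 SD of buffer-only wells in both replicate plates, either sign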;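 also: integrated kinetic ratio of fluorescence range over baseline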
HEK293 MPD ctr 2-1 = second counter-screen for TRPC6 inhibitors: parental HEK293 cells. shares compounds with TRPC6 inhibitor. parental HEK293 membrane potential dye fluorescence; maximal acetylcholine challenge after compound addition. signal change vs control, % at 10 µM. 920 tested, 31% active. AID 2779;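 active = membrane potential signal moving either way by over 3 SD of the maximum-effect control, in both duplicate plates, meaning non-specific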
HEK293 MPD ctr-1 = parental HEK293 nonspecific activity of TRPC6 inhibitors | parental HEK293 membrane potential dye fluorescence | shares compounds with TRPC6 inhibitor | 920 tested, 60% active | membrane potential signal change, % at 10 µM;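 active = membrane potential signal shifting up or down by more than 3 SD of buffer-only wells, on both duplicate plates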
HEK293 MPD ctr-2 = parental HEK293 nonspecific activity of TRPC6 modulators; 2,400 tested, 51% active; shares compounds with TRPC6 inhibitor; AID 488924; membrane potential dye fluorescence; membrane potential signal change, % at 10 µM;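 active = membrane potential signal moves up or down beyond 5 SD from buffer-only wells, on both duplicate plates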
HEK293 MPD ctr 2-2 = second check of TRPC6 modulator effects in parental HEK293 cells; shares compounds with TRPC6 inhibitor; AID 488926; inhibition, % at 10 µM; membrane potential dye fluorescence; after compound, maximal acetylcholine stimulation; 2,400 tested, 14% active;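 active = membrane potential signal drops by more than 5 SD from the mean control signal, in both duplicate plates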;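 also: plate controls were acetylcholine ECmax control wells for no effect and buffer only wells for full effect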
TRPC4 ctr mod = mouse TRPC4 off-target activity of TRPC6 modulators | shares compounds with TRPC6 inhibitor | HEK293 TRPC4/mu-opioid, membrane potential fluorescence | percent change from control (negative = decrease, positive = increase), % at 10 µM | 2,400 tested, 69% active | AID 488927;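 active = membrane potential signal moved up or down beyond 5 SD of buffer control wells, in both duplicate plates, actives on both sides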;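 also: plate controls were assay buffer wells for no effect and DAMGO maximal-effect wells for full effect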
TRPC4/MOR inh 2 = mouse TRPC4 off-target activity of TRPC6 modulators, second screen. 2,400 tested, 55% active. HEK293 TRPC4/mu-opioid, membrane potential dye fluorescence; stimulated with maximal-effect DAMGO. AID 488928. inhibition, % at 10 µM. shares compounds with TRPC6 inhibitor;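 active = drop in membrane potential signal beyond 5 SD of the control wells in both duplicate plates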;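 also: TRPC4 counter screen for TRPC6 hits run under conditions tuned for TRPC6 not TRPC4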
TRPC6 inh conf = mouse TRPC6 inhibitor confirmation. shares compounds with TRPC6 inhibitor. HEK293-TRPC6, membrane potential dye, ACh-evoked depolarization. inhibition, % at 10 µM. 3,300 tested, 43% active. AID 488960;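 active = fluorescence ratio falls more than 5 SD below the full-stimulation control mean, in both duplicate runs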;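 also: integrated fluorescence ratio of peak minus minimum over baseline after agonist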
TRPC6 act confirm = mouse TRPC6 activator confirmation; shares compounds with TRPC6 inhibitor; HEK293-TRPC6 membrane potential dye fluorescence, FDSS; activation, % at 10 µM; 2,800 tested, 11% active; AID 488961;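 active = ratio signal rise beyond 5 SD above unstimulated control wells' mean, seen in both duplicate runs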;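 also: plate controls were buffer EC0 wells for no effect and acetylcholine ECmax response for full effect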
An asterisk follows results filed as active; i = inactive; x = no result given; + = active, no number.

SMILES	TRPC6 inhibitor	TRPC6 act	TRPC4 PAM	TRPC4 block	TRPC4 agonist	HEK293 MPD ctr-2	HEK293 MPD ctr 2-2	TRPC4 ctr mod	TRPC4/MOR inh 2	TRPC6 inh conf	TRPC6 act confirm	others
Cc1ccc(-n2c(-c3cccc(C)c3)n[nH]c2=S)cc1	-18*	i	i	i	i	i	i	i	i	i	i
O=C1/C(=C\c2cc([N+](=O)[O-])ccc2O)SC(=S)N1Cc1ccc(Cl)cc1	i	51*	21*	i	137*	+	i	284%*	i	i	178%*
CC(OC(=O)c1cccc(S(=O)(=O)N2CCCCCC2)c1)C(=O)Nc1ccc(S(N)(=O)=O)cc1 (stereo not given)	i	i	i	i	i	x	x	x	x	x	x
COc1ccc(-c2n(CC(=O)OC3CC(C)CCC3C(C)C)c3ccccc3[n+]2C)cc1 (stereo not given)	-5.1*	15*	i	i	i	536%*	i	108%*	56%*	50%*	192%*
Cc1ccc2c(C)c(C(=O)N3CCN(c4cnccn4)CC3)oc2c1C	i	i	i	i	i	x	x	x	x	x	x
Cn1c(/C=C/c2ccc(Cl)cc2)nc2ccccc2c1=O	i	i	i	i	i	x	x	x	x	x	x
O=[N+]([O-])c1cc([N+](=O)[O-])c2c(=Nc3ccccc3)n(-c3ccccc3)n(O)c2c1	-7.2*	i	i	i	i	x	x	x	x	i	i	TRPC4 spec 2=50%*;TRPC4 spec=-13%*;HEK293 MPD ctr 2-1=i;HEK293 MPD ctr-1=-184%*
COc1ccccc1OCC(=O)NCCS(=O)(=O)N1CCN(c2ccccc2)CC1	-7.5*	i	i	i	i	x	x	x	x	i	i	TRPC4 spec 2=i;TRPC4 spec=i;HEK293 MPD ctr 2-1=i;HEK293 MPD ctr-1=i
O=C(O)c1cccc2c3c([nH]c12)CCCC3	i	i	i	i	i	x	x	x	x	x	x
CCOc1c(Cl)cc(/C=C/C(=O)N(CC)CC(=O)NCc2cccs2)cc1OC	i	i	i	i	i	x	x	x	x	x	x
CCOC(=O)C1CCN(S(=O)(=O)c2ccc(CNC(=O)c3ccccc3)s2)CC1	i	i	i	i	i	x	x	x	x	x	x
NC(=O)CSc1nnc(-c2cccc(S(=O)(=O)N3CCOCC3)c2)n1C1CCCCCC1	i	i	i	i	i	x	x	x	x	x	x
CC(C)C(NC(=O)/C=C/c1ccc(F)cc1)C(C)C	-6.9*	i	i	i	i	x	x	x	x	i	i	TRPC4 spec 2=i;TRPC4 spec=i;HEK293 MPD ctr 2-1=i;HEK293 MPD ctr-1=i
c1cc2c3c(cccc3c1)NC1(CCC3(CC1)Nc1cccc4cccc(c14)N3)N2	-6.9*	i	i	i	i	x	x	x	x	i	i	TRPC4 spec 2=i;TRPC4 spec=-22%*;HEK293 MPD ctr 2-1=i;HEK293 MPD ctr-1=-240%*

High-throughput results deposited in PubChem BioAssay by Johns Hopkins Ion Channel Center.
